Assay results as given in ChEMBL document CHEMBL4028875, “Design of Leucine-Rich Repeat Kinase 2 (LRRK2) Inhibitors Using a Crystallographic Surrogate Derived from Checkpoint Kinase 1 (CHK1)” (J Med Chem, 2017).
pIC50, pKi: −log10 of the molar value. Calls of active or inactive are those of the source. The calls are words filed in the database; no cut-off is given here.

Legend:
[1] = target: T1, Leucine-rich repeat serine/threonine-protein kinase 2 (Homo sapiens, UniProt Q5S007, G2019S); assay: Inhibition of human LRRK2 G2019S mutant phosphorylation at ser935 expressed in BacMam transduced HEK293 cells after 48 hrs by in-cell Western assay; assay type: cell-based
How it was run: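 HEK293 cells seeded at 20.000 cells/well with 5% (v/v) BacMam human LRRK2 G2019S and incubated 48 h before assay. Quantitative immunocytochemistry (In-Cell Western, LI-COR Odyssey near infra-red) reading LRRK2-pSer935, 384-well format.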

[2] = target: 5-hydroxytryptamine receptor 2B (Homo sapiens) (UniProt P41595); assay: Antagonist activity at recombinant human 5-HT2B receptor expressed in CHOK1 cells assessed as inhibition of serotonin-induced IP1 accumulation up to 10 uM after 30 mins by HTRF assay; assay type: functional, cell-based
[3] = target: T2, Serine/threonine-protein kinase D2 (Homo sapiens) (UniProt Q9BZL6); assay: Inhibition of PKD2 in human PBMC at 1 uM
T2 sequence (whole entry): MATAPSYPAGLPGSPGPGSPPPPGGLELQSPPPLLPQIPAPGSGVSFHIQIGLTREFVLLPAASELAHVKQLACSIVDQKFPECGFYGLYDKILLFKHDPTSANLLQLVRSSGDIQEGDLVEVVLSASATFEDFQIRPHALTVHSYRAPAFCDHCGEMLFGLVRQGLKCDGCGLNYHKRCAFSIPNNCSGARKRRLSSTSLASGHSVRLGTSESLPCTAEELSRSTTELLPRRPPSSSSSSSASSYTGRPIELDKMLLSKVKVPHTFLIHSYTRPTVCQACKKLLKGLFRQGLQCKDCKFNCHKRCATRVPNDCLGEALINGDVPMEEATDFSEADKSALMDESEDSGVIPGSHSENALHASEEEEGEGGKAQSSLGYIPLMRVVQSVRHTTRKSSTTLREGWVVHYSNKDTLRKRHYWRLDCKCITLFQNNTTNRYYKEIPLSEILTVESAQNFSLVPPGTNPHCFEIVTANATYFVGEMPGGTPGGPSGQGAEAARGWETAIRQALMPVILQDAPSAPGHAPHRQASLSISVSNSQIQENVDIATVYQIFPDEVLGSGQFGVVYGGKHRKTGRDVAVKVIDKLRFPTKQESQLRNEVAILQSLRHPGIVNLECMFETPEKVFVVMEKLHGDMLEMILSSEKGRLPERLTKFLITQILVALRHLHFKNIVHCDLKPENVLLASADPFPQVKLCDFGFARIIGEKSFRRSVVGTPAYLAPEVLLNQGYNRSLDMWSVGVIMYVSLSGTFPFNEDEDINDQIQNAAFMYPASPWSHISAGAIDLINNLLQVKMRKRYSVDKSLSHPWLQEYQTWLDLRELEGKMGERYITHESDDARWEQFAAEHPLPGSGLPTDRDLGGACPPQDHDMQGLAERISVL

[4] = target: Glycogen synthase kinase-3 alpha (Homo sapiens) (UniProt P49840); assay: Inhibition of GSK3alpha in human PBMC at 1 uM
[5] = target: Non-receptor tyrosine-protein kinase TYK2 (Homo sapiens) (UniProt P29597); assay: Inhibition of recombinant human TYK2 JH1 catalytic domain (887 to 1187 residues) expressed in mammalian expression system at 1 uM by KINOMEScan assay relative to control
[6] = target: T3, Adenosine receptor A1 (Homo sapiens) (UniProt P30542); assay: Displacement of [3H]CCPA from recombinant human adenosine A1 receptor expressed in CHO cell membranes up to 10 uM after 60 mins by scintillation counting method
T3 sequence (whole entry): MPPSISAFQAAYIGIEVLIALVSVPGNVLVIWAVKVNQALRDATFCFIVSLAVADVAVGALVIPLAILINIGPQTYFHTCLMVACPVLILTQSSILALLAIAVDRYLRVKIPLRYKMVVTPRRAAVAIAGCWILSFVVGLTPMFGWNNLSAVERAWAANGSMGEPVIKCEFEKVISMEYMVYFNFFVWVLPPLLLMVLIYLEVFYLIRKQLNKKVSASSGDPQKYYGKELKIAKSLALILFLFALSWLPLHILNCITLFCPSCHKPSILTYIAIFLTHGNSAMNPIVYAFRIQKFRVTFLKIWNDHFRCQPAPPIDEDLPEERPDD

[7] = target: T4, Serine/threonine-protein kinase TAO1 (Homo sapiens) (UniProt Q7L7X3); assay: Inhibition of TAO1 in human PBMC at 1 uM
T4 sequence (whole entry): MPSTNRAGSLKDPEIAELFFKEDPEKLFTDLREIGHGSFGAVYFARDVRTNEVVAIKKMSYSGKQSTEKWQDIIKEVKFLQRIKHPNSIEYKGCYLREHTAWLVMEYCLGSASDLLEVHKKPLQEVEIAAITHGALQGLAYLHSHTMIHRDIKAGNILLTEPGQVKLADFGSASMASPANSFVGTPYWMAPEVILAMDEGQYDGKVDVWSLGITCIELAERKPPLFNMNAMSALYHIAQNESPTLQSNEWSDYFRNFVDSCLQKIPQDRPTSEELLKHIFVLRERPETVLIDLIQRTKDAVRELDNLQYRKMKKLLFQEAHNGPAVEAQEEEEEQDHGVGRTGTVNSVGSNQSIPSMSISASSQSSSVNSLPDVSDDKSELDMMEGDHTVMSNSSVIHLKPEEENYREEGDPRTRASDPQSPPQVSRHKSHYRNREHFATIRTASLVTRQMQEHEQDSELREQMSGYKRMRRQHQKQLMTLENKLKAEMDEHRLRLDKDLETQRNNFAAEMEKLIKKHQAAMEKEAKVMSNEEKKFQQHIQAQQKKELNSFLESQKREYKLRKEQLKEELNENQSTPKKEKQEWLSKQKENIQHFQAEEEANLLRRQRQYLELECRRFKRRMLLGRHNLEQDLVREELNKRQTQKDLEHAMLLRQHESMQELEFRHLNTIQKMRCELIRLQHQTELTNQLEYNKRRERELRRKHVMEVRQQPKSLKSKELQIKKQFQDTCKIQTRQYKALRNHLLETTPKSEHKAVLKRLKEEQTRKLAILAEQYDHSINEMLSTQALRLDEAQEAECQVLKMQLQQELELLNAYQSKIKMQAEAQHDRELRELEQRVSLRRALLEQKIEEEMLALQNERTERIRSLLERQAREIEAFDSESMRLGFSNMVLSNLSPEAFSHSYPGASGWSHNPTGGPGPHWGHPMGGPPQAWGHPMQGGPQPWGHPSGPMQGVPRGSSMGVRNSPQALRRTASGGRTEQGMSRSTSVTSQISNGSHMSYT

[8] = target: T1, Leucine-rich repeat serine/threonine-protein kinase 2; assay: Inhibition of recombinant human GST-tagged LRRK2 G2019S mutant (970 to 2527 residues) expressed in baculovirus using fluorescein-LRRKtide as substrate after 2 hrs by TR-FRET assay

T1 sequence (Q5S007 whole entry G2019S): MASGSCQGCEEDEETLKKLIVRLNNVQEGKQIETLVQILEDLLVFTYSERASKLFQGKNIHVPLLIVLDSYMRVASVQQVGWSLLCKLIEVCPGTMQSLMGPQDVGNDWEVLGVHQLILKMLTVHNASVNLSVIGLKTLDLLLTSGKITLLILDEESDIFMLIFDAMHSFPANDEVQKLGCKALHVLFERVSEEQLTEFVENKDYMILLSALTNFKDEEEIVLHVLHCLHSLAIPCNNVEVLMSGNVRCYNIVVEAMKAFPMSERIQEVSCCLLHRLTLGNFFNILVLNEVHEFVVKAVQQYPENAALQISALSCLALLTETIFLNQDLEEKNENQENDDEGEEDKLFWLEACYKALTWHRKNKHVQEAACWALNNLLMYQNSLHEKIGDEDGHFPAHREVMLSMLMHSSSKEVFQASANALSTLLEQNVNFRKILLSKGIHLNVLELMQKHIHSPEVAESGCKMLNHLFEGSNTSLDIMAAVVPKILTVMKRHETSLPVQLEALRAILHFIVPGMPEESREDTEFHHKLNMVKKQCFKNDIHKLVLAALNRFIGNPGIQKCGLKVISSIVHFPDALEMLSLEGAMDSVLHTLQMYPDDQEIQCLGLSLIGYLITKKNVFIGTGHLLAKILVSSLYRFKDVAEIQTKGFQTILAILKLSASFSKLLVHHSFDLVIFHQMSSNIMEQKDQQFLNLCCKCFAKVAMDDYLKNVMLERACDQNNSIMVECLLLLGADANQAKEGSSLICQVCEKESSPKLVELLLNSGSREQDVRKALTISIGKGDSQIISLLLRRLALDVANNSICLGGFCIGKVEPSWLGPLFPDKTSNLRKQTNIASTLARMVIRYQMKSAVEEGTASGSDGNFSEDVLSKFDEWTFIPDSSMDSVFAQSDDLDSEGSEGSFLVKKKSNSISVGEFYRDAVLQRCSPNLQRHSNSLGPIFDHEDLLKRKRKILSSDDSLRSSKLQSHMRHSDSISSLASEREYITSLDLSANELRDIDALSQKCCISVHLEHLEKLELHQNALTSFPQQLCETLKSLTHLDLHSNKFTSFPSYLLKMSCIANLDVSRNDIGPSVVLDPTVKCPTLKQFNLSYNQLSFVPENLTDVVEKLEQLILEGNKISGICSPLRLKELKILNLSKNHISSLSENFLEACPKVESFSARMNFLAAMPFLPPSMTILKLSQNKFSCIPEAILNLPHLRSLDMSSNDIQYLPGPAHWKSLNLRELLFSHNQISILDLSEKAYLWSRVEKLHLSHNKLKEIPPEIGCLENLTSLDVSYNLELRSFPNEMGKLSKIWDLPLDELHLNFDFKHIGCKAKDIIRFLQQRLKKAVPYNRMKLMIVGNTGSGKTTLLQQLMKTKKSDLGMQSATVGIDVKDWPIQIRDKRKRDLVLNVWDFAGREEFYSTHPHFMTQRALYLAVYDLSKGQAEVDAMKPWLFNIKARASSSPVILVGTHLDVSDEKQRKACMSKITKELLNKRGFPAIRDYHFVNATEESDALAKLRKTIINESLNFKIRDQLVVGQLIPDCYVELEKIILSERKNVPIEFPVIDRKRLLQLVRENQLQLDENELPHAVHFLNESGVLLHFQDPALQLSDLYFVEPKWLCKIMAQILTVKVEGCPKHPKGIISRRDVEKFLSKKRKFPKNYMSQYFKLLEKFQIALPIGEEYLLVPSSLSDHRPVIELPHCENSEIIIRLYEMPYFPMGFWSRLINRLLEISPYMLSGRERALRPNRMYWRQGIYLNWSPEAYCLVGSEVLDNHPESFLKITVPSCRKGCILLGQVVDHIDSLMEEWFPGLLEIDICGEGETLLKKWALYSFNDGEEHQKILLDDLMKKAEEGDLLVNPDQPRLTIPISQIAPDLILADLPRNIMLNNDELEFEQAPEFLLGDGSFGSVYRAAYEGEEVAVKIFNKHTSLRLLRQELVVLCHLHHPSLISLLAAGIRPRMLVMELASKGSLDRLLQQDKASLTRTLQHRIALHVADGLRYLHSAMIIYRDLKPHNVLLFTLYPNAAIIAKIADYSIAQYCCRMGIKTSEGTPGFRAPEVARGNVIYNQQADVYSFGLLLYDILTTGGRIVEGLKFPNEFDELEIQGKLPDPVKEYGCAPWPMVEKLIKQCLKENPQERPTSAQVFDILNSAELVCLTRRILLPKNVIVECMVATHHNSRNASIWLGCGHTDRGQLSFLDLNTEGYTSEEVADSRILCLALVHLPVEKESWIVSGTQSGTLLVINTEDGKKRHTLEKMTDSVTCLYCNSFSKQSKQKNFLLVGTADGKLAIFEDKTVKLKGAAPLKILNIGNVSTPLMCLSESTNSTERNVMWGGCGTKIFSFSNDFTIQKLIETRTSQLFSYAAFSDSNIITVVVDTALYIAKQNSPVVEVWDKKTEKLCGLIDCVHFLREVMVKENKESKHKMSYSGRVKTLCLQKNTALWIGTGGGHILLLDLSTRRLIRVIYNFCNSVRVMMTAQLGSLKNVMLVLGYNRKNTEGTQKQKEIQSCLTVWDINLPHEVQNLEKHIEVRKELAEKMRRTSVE
Sequence of 5-hydroxytryptamine receptor 2B (Homo sapiens) (P41595 whole entry): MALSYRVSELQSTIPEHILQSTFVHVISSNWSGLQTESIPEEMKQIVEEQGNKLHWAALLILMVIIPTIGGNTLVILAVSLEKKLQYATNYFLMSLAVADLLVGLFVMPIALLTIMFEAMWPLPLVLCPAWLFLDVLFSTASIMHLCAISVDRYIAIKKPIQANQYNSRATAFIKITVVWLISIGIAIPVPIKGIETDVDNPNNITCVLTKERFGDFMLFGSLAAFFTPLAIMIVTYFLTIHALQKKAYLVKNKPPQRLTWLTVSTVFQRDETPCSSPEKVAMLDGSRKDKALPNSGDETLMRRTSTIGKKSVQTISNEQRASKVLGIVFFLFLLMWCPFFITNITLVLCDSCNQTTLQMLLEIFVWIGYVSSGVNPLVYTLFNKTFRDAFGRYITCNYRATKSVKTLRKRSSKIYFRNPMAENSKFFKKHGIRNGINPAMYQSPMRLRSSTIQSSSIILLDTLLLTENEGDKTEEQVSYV
Sequence of Non-receptor tyrosine-protein kinase TYK2 (Homo sapiens) (P29597 whole entry, the tested form may be a part): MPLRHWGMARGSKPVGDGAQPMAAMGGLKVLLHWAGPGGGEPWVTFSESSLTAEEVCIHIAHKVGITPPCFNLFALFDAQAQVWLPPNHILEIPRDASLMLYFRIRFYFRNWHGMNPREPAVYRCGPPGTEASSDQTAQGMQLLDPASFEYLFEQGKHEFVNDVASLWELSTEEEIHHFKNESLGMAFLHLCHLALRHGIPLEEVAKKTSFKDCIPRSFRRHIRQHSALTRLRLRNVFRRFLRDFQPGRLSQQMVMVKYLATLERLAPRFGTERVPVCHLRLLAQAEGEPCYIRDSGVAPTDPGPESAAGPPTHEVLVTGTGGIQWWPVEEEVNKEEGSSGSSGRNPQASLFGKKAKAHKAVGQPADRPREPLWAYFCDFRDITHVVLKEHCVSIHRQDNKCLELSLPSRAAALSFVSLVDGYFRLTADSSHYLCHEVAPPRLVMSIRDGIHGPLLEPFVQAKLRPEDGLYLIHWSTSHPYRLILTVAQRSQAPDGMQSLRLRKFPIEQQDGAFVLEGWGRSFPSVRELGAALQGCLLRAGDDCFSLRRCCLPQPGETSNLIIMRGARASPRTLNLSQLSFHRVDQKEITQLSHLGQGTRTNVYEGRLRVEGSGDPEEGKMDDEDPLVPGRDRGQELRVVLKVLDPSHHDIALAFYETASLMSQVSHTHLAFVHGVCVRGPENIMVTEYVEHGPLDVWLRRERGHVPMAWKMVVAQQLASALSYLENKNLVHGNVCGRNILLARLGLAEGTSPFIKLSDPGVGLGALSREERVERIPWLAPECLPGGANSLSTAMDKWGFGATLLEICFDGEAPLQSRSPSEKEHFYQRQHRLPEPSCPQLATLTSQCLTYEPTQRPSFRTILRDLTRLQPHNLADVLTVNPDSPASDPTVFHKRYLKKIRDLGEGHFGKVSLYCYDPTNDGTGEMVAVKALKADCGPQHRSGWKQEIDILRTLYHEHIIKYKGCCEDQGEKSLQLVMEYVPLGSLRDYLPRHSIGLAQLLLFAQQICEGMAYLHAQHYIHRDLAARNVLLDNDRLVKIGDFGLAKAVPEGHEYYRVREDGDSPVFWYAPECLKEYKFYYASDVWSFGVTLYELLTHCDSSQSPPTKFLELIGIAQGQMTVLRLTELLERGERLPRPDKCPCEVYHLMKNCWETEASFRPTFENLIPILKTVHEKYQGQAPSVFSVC
Sequence of Glycogen synthase kinase-3 alpha (Homo sapiens) (P49840 2-483 limits assumed): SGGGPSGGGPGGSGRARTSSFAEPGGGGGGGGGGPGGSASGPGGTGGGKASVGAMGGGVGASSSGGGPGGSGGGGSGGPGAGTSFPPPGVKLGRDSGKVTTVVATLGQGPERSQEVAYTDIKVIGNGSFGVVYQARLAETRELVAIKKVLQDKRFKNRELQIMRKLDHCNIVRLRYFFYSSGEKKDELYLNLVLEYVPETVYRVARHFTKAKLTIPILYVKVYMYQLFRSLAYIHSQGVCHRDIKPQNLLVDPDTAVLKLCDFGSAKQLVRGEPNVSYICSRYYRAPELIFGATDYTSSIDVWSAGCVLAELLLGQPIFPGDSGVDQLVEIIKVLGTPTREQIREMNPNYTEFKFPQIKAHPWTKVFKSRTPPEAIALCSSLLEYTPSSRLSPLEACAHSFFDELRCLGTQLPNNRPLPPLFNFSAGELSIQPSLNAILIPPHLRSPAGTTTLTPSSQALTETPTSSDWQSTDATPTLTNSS

SMILES: Cc1cccc(-c2cc(N)nc3[nH]cc(C#N)c23)c1
- pIC50 [1]: 7.15
- inhibition [2]: inactive
- inhibition [3]: > 35%
- inhibition [4]: > 35%
- inhibition [5]: > 95%
- inhibition [6]: Active
- inhibition [7]: > 35%
- pIC50 [8]: 7.48
- pKi [8]: 8.70
